Measurements as given in PMC6906348 (Therapeutic Advances in Medical Oncology, 2019).

Tests used:
Plasma pharmacokinetics = assay type: in vivo, human
[1] = test system: patients with MET-dysregulated advanced hepatocellular carcinoma (HCC); assay: Antitumor activity per RECIST 1.1; assay type: in vivo, human; conditions: for Best overall response: Unknown: RECIST 1.1 data do not qualify for PD, PR, or SD
How it was run: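 Asia-Pacific patients with advanced HCC received oral test compound twice daily in continuous 21-day cycles: 300 mg capsules (dose-determining), or 600 mg capsules or 400 mg tablets (expansion), until progression or toxicity. Investigator read response per RECIST 1.1 on CT, or contrast MRI if CT was contraindicated. MET-high meant IHC 3+ in ⩾50% tumor cells, or 2+ in ⩾50% plus FISH GCN ⩾5.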

[2] = test system: patients with advanced solid tumors; conditions: cited from earlier work
MET = conditions: cited from earlier work
[3] = Dose-determining n = 8 (300 mg BID capsules)
[4] = Dose-expansion, All patients n = 30
[5] = Dose-expansion, MET-high n = 10
[6] = MET-high expansion group (n = 10)
[7] = MET-high expansion group, 1 patient

Question: What does the source list for `CNC(=O)c1ccc(-c2cnc3ncc(Cc4ccc5ncccc5c4)n3n2)cc1F` [capmatinib]?
Answer: Tmax, Median (Plasma pharmacokinetics; 300 mg BID capsule, Cycle 1 Day 1, n = 8, plasma): 2.0 h; AUC(0-t) (Plasma pharmacokinetics; human, plasma, oral, 300 mg, geomean AUC0−12 h, 300 mg BID capsules, cycle 1 day 1): 7740 ng·h/mL; Cmax (Plasma pharmacokinetics; human, plasma, oral, 300 mg, geomean Cmax, 300 mg BID capsules, cycle 1 day 1): 2140 ng/mL; steady-state accumulation (Plasma pharmacokinetics; patients with HCC): minimal; Best overall response: Complete response (CR) [1, 3]: 0 n (%); Best overall response: Partial response (PR) [1, 3]: 0 n (%); Best overall response: Progressive disease [1, 3]: 3 (38) n (%); Best overall response: Unconfirmed CR [1, 3]: 0 n (%); Best overall response: Unconfirmed PR [1, 3]: 0 n (%); Disease control rate (CR + PR + SD) (95% CI) [1, 3]: 2 (25) (3.2−65.1) n (%); Overall response rate (CI 95%) [1, 3]: 0 (0−36.9) n (%); Best overall response: Unknown [1, 3]: 3 (38) n (%); Best overall response: Complete response (CR) [1, 4]: 1 (3) n (%); Best overall response: Partial response (PR) [1, 4]: 2 (7) n (%); Best overall response: Progressive disease [1, 4]: 16 (53) n (%); Best overall response: Unconfirmed CR [1, 4]: 0 n (%); Best overall response: Unconfirmed PR [1, 4]: 1 (3) n (%); Disease control rate (CR + PR + SD) (95% CI) [1, 4]: 10 (33) (17.3−52.8) n (%); Overall response rate (CI 95%) [1, 4]: 3 (10) (2.1−26.5) n (%); Best overall response: Unknown [1, 4]: 4 (13) n (%); Best overall response: Complete response (CR) [1, 5]: 1 (10) n (%); Best overall response: Partial response (PR) [1, 5]: 2 (20) n (%); Best overall response: Progressive disease [1, 5]: 4 (40) n (%); Best overall response: Unconfirmed CR [1, 5]: 0 n (%); Best overall response: Unconfirmed PR [1, 5]: 1 (10) n (%); Disease control rate (CR + PR + SD) (95% CI) [1, 5]: 5 (50) (18.7−81.3) n (%); Overall response rate (CI 95%) [1, 5]: 3 (30) (6.7−65.2) n (%); Best overall response: Unknown [1, 5]: 1 (10) n (%); Best overall response: Complete response (CR) ([1]; Dose-expansion, MET-low n = 20): 0 n (%); Best overall response: Partial response (PR) ([1]; Dose-expansion, MET-low n = 20): 0 n (%); Best overall response: Progressive disease ([1]; Dose-expansion, MET-low n = 20): 12 (60) n (%); Best overall response: Unconfirmed CR ([1]; Dose-expansion, MET-low n = 20): 0 n (%); Best overall response: Unconfirmed PR ([1]; Dose-expansion, MET-low n = 20): 0 n (%); Disease control rate (CR + PR + SD) (95% CI) ([1]; Dose-expansion, MET-low n = 20): 5 (25) (8.7−49.1) n (%); Overall response rate (CI 95%) ([1]; Dose-expansion, MET-low n = 20): 0 (0−16.8) n (%); Best overall response: Unknown ([1]; Dose-expansion, MET-low n = 20): 3 (15) n (%); number of complete responses [1, 6]: 1; number of partial responses [1, 6]: 2; duration of durable complete response [1, 7]: > 600 days; duration of durable partial response [1, 7]: > 600 days; overall response rate ([1]; all expansion patients (n = 30), regardless of MET status): 10%; time on treatment of two responding patients ([1]; at data cut-off, still on treatment): over 600 days; patients with MET-high status achieving tumor shrinkage ([1]; expansion stage): 6/10; overall response rate ([1]; expansion stage, MET-high (n = 10)): 30%; safety profile [2]: tolerable safety profile; MET inhibition (MET): highly potent and selective
